Activity calls are given as the source filed them. The calls are words filed in the database; no cut-off is given here.
Tests used:
[1] = molecular target: T1, Muscarinic acetylcholine receptor M2 (Sus scrofa) (UniProt P06199); assay: Concentration for half maximal inhibition of [3H]NMS dissociation from muscarinic acetylcholine receptor M2 in porcine heart ventricles
T1 sequence (whole entry): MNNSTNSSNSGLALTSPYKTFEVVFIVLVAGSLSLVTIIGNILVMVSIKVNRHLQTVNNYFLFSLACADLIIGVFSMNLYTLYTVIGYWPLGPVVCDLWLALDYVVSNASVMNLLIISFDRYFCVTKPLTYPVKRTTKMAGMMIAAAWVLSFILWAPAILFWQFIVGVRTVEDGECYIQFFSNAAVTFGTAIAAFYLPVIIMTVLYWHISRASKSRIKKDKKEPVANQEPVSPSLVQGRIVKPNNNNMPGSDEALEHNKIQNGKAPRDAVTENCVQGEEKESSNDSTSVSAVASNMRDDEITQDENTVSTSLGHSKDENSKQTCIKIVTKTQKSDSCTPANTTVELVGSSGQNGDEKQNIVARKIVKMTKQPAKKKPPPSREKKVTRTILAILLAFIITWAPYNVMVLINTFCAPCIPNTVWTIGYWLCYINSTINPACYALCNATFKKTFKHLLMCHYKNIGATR
Summary of the method: (§1)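 Porcine cardiac homogenates, 0.2 nM [3H]NMS in 4 mM Na2HPO4/1 mM KH2PO4 pH 7.4, 23 °C; preincubated 30 min, then dissociation started with 1 μM atropine with or without modulator. Specific binding sampled over 120 min (complete) or at t=0 and 10 min (two-point). Apparent k-1 expressed as % control; four-parameter logistic fit gives EC0.5,diss. Two to four experiments; nonspecific defined by 10^-6 M atropine; filtration, scintillation counting.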

[2] = molecular target: T1, Muscarinic acetylcholine receptor M2 (Sus scrofa); assay: Equilibrium binding to muscarinic acetylcholine receptor M2 using [3H]NMS in porcine heart ventricles
[3] = molecular target: T1, Muscarinic acetylcholine receptor M2 (Sus scrofa); assay: Effective concentration for half maximal inhibition of [3H]NMS dissociation from Muscarinic acetylcholine receptor M2 in porcine heart ventricles; Non-active; summary of the method: as §1

pEC0.5 [1]	[3H]NMS equilibrium binding (%) [2]	pEC0.5 [3]	Structure (SMILES)
7.86	110%	–	C1=C2C[N@+]3(CC4CC4)CCC45c6ccccc6N6C7OCC=C8C[N@+]9(CC%10CC%10)CCC%10%11c%12ccccc%12N(C(OC1)C(C2CC43)C65)C%10C7C8CC%119 (stereo partly drawn)
6.47	100%	–	COc1ccc(C[N+]23CC[C@@]45c6ccccc6N6[C@@H]7OCC=C8C[N+]9(Cc%10ccc(OC)c(OC)c%10)CC[C@]%10%11c%12ccccc%12N([C@@H]%12OCC=C(C2)[C@H](C[C@@H]43)C%12[C@H]65)[C@H]%10[C@H]7[C@H]8C[C@@H]%119)cc1OC (stereo partly drawn)
6.43	88.4%	–	O=C1c2ccccc2C(=O)N1CCC[N@+]12CCC34c5ccccc5N5C6OCC=C7C[N@+]8(CCCN9C(=O)c%10ccccc%10C9=O)CCC9%10c%11ccccc%11N(C%11OCC=C(C1)C(CC32)C%11C54)C9C6C7CC%108 (stereo partly drawn)
7.7	109%	–	C1=CC([N@+]23CCC45c6ccccc6N6C7OCC=C8C[N@+]9(C%10C=CCCC%10)CCC%10%11c%12ccccc%12N(C%12OCC=C(C2)C(CC43)C%12C65)C%10C7C8CC%119)CCC1 (stereo partly drawn)
8.44	104%	–	C[N+]12CC[C@@]34c5ccccc5N5[C@@H]6OCC[C@@H]7C[N+]8(C)CC[C@]9%10c%11ccccc%11N([C@@H]%11OCC[C@H](C1)[C@H](C[C@@H]32)C%11[C@H]54)[C@H]9[C@H]6[C@H]7C[C@@H]%108 (stereo partly drawn)
6.47	99.8%	–	O=[N+]([O-])c1ccc(C[N+]23CC[C@@]45c6ccccc6N6[C@@H]7OCC=C8C[N+]9(Cc%10ccc([N+](=O)[O-])cc%10)CC[C@]%10%11c%12ccccc%12N([C@@H]%12OCC=C(C2)[C@H](C[C@@H]43)C%12[C@H]65)[C@H]%10[C@H]7[C@H]8C[C@@H]%119)cc1 (stereo partly drawn)
6.69	85.3%	–	N#CC[N+]12CC[C@@]34c5ccccc5N5[C@@H]6OCC=C7C[N+]8(CC#N)CC[C@]9%10c%11ccccc%11N([C@@H]%11OCC=C(C1)[C@H](C[C@@H]32)C%11[C@H]54)[C@H]9[C@H]6[C@H]7C[C@@H]%108 (stereo partly drawn)
5.76	87%	–	FC(F)(F)c1ccc(C[N+]23CC[C@@]45c6ccccc6N6[C@@H]7OCC=C8C[N+]9(Cc%10ccc(C(F)(F)F)cc%10)CC[C@]%10%11c%12ccccc%12N([C@@H]%12OCC=C(C2)[C@H](C[C@@H]43)[C@@H]%12[C@H]65)[C@H]%10[C@H]7[C@H]8C[C@@H]%119)cc1 (stereo partly drawn)
8.65	116%	–	C=CC[N@@+]12CC[C@@]34c5ccccc5N5/C=C6/[C@H]7C[C@H]8[C@@]9(CC[N@@+]8(CC=C)C/C7=C/CO)c7ccccc7N(/C=C(/[C@@H](C[C@@H]31)/C(=C\CO)C2)[C@H]54)[C@@H]69
5.49	6.1%	–	O=C(C[N+]12CC[C@@]34c5ccccc5N5[C@@H]6OCC=C7C[N+]8(CC(=O)c9ccccc9)CC[C@]9%10c%11ccccc%11N([C@@H]%11OCC=C(C1)[C@H](C[C@@H]32)[C@@H]%11[C@H]54)[C@H]9[C@H]6[C@H]7C[C@@H]%108)c1ccccc1 (stereo partly drawn)
8.57	119%	–	C=CC[N+]12CC[C@@]34c5ccccc5N5/C=C6\C7N(c8ccccc8[C@@]78CC[N+]7(CC=C)C/C(=C/CO)[C@@H]6C[C@@H]87)[C@@H]6OCC=C(C1)[C@H](C[C@@H]32)C6C54 (stereo partly drawn)
7.19	110%	–	C1=C2C[N+]3(CC4CO4)CC[C@@]45c6ccccc6N6[C@@H]7OCC=C8C[N+]9(CC%10CO%10)CC[C@]%10%11c%12ccccc%12N([C@H](OC1)[C@H](C2C[C@@H]43)[C@H]65)[C@H]%10[C@H]7[C@H]8C[C@@H]%119 (stereo partly drawn)
–	–	inactive	[O-][N+]12CC[C@@]34c5ccccc5N5[C@@H]6OCC=C7C[N+]8([O-])CC[C@]9%10c%11ccccc%11N([C@@H]%11OCC=C(C1)[C@H](C[C@@H]32)C%11[C@H]54)[C@H]9[C@H]6[C@H]7C[C@@H]%108 (stereo partly drawn)
7.14	100%	–	C/C=C/C[N@+]12CCC34c5ccccc5N5C6OCC=C7C[N@+]8(C/C=C/C)CCC9%10c%11ccccc%11N(C%11OCC=C(C1)C(CC32)C%11C54)C9C6C7CC%108 (stereo partly drawn)
7.27	111%	–	Fc1c(F)c(F)c(C[N@+]23CCC45c6ccccc6N6C7OCC=C8C[N@+]9(Cc%10c(F)c(F)c(F)c(F)c%10F)CCC%10%11c%12ccccc%12N(C%12OCC=C(C2)C(CC43)C%12C65)C%10C7C8CC%119)c(F)c1F (stereo partly drawn)

Second part, the molecule before the results:

Structure (SMILES)	pEC0.5 [1]	[3H]NMS equilibrium binding (%) [2]	pEC0.5 [3]
CC#CC[N@+]12CCC34c5ccccc5N5C6OCC=C7C[N@+]8(CC#CC)CCC9%10c%11ccccc%11N(C%11OCC=C(C1)C(CC32)C%11C54)C9C6C7CC%108 (stereo partly drawn)	7.36	103%	–
NC(=O)C[N+]12CC[C@@]34c5ccccc5N5[C@@H]6OCC=C7C[N+]8(CC(N)=O)CC[C@]9%10c%11ccccc%11N([C@@H]%11OCC=C(C1)[C@H](C[C@@H]32)[C@@H]%11[C@H]54)[C@H]9[C@H]6[C@H]7C[C@@H]%108 (stereo partly drawn)	6.65	87.8%	–
C[N@@+]12CC[C@@]34c5ccccc5N5/C=C6/[C@H]7C[C@H]8[C@@]9(CC[N@@+]8(C)C/C7=C/CO)c7ccccc7N(/C=C(/[C@@H](C[C@@H]31)/C(=C\CO)C2)[C@H]54)[C@@H]69	7.02	104%	–
C#CC[N@+]12CCC34c5ccccc5N5C6OCC=C7C[N@+]8(CC#C)CCC9%10c%11ccccc%11N(C%11OCC=C(C1)C(CC32)C%11C54)C9C6C7CC%108 (stereo partly drawn)	8.36	105%	–
C=CC[N+]12CC[C@@]34c5ccccc5N5[C@@H]6OCC=C7CN8CC[C@]9%10c%11ccccc%11N([C@@H]%11OCC=C(C1)[C@H](C[C@@H]32)[C@@H]%11[C@H]54)[C@H]9[C@H]6[C@H]7C[C@H]8%10 (stereo partly drawn)	7.74	81.4%	–
C1=C2CN3CC[C@]45c6ccccc6N6[C@@H]7OCC=C8CN9CC[C@]%10%11c%12ccccc%12N([C@H](OC1)[C@@H]([C@H]64)[C@H]2C[C@H]35)[C@H]%10[C@H]7[C@H]8C[C@H]9%11	6.36	95.8%	–
C1=C2C[N@+]3(Cc4ccccc4)CCC45c6ccccc6N6C7OCC=C8C[N@+]9(Cc%10ccccc%10)CCC%10%11c%12ccccc%12N(C(OC1)C(C2CC43)C65)C%10C7C8CC%119 (stereo partly drawn)	7.12	86.4%	–
OC/C=C1\C[N+]2(C3C=CCCC3)CCC34c5ccccc5N5/C=C6/C7CC8C9(CC[N+]8(C8C=CCCC8)C/C7=C/CO)c7ccccc7N(/C=C(/C1CC32)C54)C69 (stereo not drawn)	8.07	118%	–
C1=C2C[N@+]3(Cc4ccc5ccccc5c4)CCC45c6ccccc6N6C7OCC=C8C[N@+]9(Cc%10ccc%11ccccc%11c%10)CCC%10%11c%12ccccc%12N(C(OC1)C(C2CC43)C65)C%10C7C8CC%119 (stereo partly drawn)	5.82	89%	–
C=CC[N+]12CC[C@]34c5cc(OC)c(OC)cc5N5C3[C@@H]3[C@@H](OCC=C(C1)[C@@H]3C[C@@H]42)N1c2cc(OC)c(OC)cc2[C@@]23CC[N+]4(CC=C)CC6=CCO[C@@H]5[C@@H](C12)[C@H]6C[C@@H]34 (stereo partly drawn)	6.69	–	–
C[N+]12CC[C@@]34c5ccccc5N5[C@@H]6OCC=C7C[N+]8(C)CC[C@]9%10c%11ccccc%11N([C@@H]%11OCC=C(C1)[C@H](C[C@@H]32)[C@@H]%11[C@H]54)[C@H]9[C@H]6[C@H]7C[C@@H]%108 (stereo partly drawn)	8.09	115%	–
Brc1ccc(C[N+]23CC[C@@]45c6ccccc6N6[C@@H]7OCC=C8C[N+]9(Cc%10ccc(Br)cc%10)CC[C@]%10%11c%12ccccc%12N([C@@H]%12OCC=C(C2)[C@H](C[C@@H]43)[C@@H]%12[C@H]65)[C@H]%10[C@H]7[C@H]8C[C@@H]%119)cc1 (stereo partly drawn)	6.29	113%	–
C=CC[N+]12CC[C@@]34c5ccccc5N5[C@@H]6OCC=C7C[N+]8(CC=C)CC[C@]9%10c%11ccccc%11N([C@@H]%11OCC=C(C1)[C@H](C[C@@H]32)[C@@H]%11[C@H]54)[C@H]9[C@H]6[C@H]7C[C@@H]%108 (stereo partly drawn)	7.95	109%	–
C[N+]12CCC34c5ccccc5N5/C=C6/C7CC8C9(CC[N+]8(C)C/C7=C/CO)c7ccccc7N(/C=C(/C(CC31)/C(=C/CO)C2)C54)C69 (stereo not drawn)	7.87	119%	–
COc1ccc(C[N+]23CC[C@@]45c6ccccc6N6[C@@H]7OCC=C8C[N+]9(Cc%10ccc(OC)cc%10)CC[C@]%10%11c%12ccccc%12N([C@@H]%12OCC=C(C2)[C@H](C[C@@H]43)[C@@H]%12[C@H]65)[C@H]%10[C@H]7[C@H]8C[C@@H]%119)cc1 (stereo partly drawn)	5.95	70.4%	–
